Test results from ChEMBL document CHEMBL1255277, “Acinetobacter radioresistens as a silent source of carbapenem resistance for Acinetobacter spp” (2008).
Converted amounts (≈) assume the structure as drawn. Blank lines part the entries; values can stand above or below the compound they belong to. The source made the active and inactive calls. No cut-off for these calls is given here.

Key:
[1] = system: Acinetobacter baumannii; experiment: Activity of beta lactamase OXA23 in Acinetobacter baumannii Ab13 assessed as compound hydrolysis rate per mg of protein by spectrophotometry
How it was run: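 Crude culture extract (enzyme source) of the strain; hydrolysis followed by UV spectrophotometry with 100 μM benzylpenicillin or imipenem as substrate; rate expressed as U/mg of protein.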

[2] = system: Escherichia coli; experiment: Antimicrobial activity against Escherichia coli TOP10 harboring Beta-lactamase OXA-23 by Etest; format: functional
How it was run: (§1)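 MIC read by Etest on Mueller-Hinton agar at 37°C. Test strains were E. coli TOP10 and TOP10 recombinants carrying cloned OXA-23-like oxacillinase genes. Recombinant clones had been selected on kanamycin (30 μg/ml) plus amoxicillin (30 μg/ml), and cloned inserts were confirmed by double-strand sequencing.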

[3] = system: Escherichia coli; experiment: Antimicrobial activity against Escherichia coli TOP10 harboring Beta-lactamase OXA-102 by Etest; format: functional; how it was run: as §1
[4] = system: Acinetobacter radioresistens; experiment: Antimicrobial activity against Acinetobacter radioresistens isolates by Etest; format: functional
How it was run: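 MICs determined by Etest on Mueller-Hinton agar at 37°C; strains previously grown overnight at 37°C on Mueller-Hinton agar plates.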

[5] = system: Escherichia coli; experiment: Antimicrobial activity against Escherichia coli TOP10 harboring Beta-lactamase OXA-103 by Etest; format: functional; how it was run: as §1
[6] = system: Escherichia coli; experiment: Antimicrobial activity against Escherichia coli TOP10 harboring Beta-lactamase OXA-105 by Etest; format: functional; how it was run: as §1
[7] = system: Escherichia coli; experiment: Antimicrobial activity against Escherichia coli TOP10 by Etest; format: functional; how it was run: as §1

- Activity [1]: 5 U
SMILES: CC1(C)S[C@@H]2[C@H](NC(=O)Cc3ccccc3)C(=O)N2[C@H]1C(=O)O

SMILES: C[C@@H](O)[C@H]1C(=O)N2C(C(=O)O)=C(S[C@@H]3CN[C@H](C(=O)Nc4cccc(C(=O)O)c4)C3)[C@H](C)[C@H]12 [ERTAPENEM]
- MIC [2]: 0.012 µg/mL (≈ 0.0252 µM)
- MIC [3]: 0.125 µg/mL (≈ 0.263 µM)
- growth inhibition (GI) [4]: Active
- MIC [5]: 0.125 µg/mL (≈ 0.263 µM)
- MIC [6]: 0.125 µg/mL (≈ 0.263 µM)
- MIC [7]: 0.004 µg/mL (≈ 0.00841 µM)

SMILES: C[C@@H](O)[C@H]1C(=O)N2C(C(=O)O)=C(SCCNC=N)C[C@H]12 [IMIPENEM ANHYDROUS]
- MIC [2]: 1 µg/mL (≈ 3.34 µM)
- MIC [3]: 1 µg/mL (≈ 3.34 µM)
- growth inhibition (GI) [4]: Active
- MIC [5]: 1 µg/mL (≈ 3.34 µM)
- MIC [6]: 1 µg/mL (≈ 3.34 µM)
- MIC [7]: 0.125 µg/mL (≈ 0.418 µM)
- Activity [1]: 0.2 U

SMILES: C[C@@H](O)[C@H]1C(=O)N2C(C(=O)O)=C(S[C@@H]3CN[C@H](C(=O)N(C)C)C3)[C@H](C)[C@H]12 [MEROPENEM]
- MIC [2]: 0.047 µg/mL (≈ 0.123 µM)
- MIC [3]: 0.094 µg/mL (≈ 0.245 µM)
- growth inhibition (GI) [4]: Active
- MIC [5]: 0.094 µg/mL (≈ 0.245 µM)
- MIC [6]: 0.094 µg/mL (≈ 0.245 µM)
- MIC [7]: 0.047 µg/mL (≈ 0.123 µM)
